Shown are actives, neighbours in structure and some others; about 3.7% of the full set was active somewhere.
KCNK9 inh = blocks the human KCNK9 two-pore domain potassium channel. Q9NPC2. HEK293 KCNK9, FluxOR thallium flux fluorescence; hits give low values. B-score at 10 µM. 310,000 tested, 1.2% active;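 active = ratio B-score over 3 SD below the library mean, with starting fluorescence within 5 SD of its mean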;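 note: negative B-score means less thallium flux so channel inhibition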
hERG protect = shields human hERG channel from block by proarrhythmic agents. Q12809. CHO-hERG, FluxOR thallium flux, dofetilide IC70 present. activation (rescue from dofetilide block), less the hit threshold, % at 10 µM. 310,000 tested, 0.51% active;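 active = activation above the mean of controls blocked by dofetilide plus 5 SD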;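 note: thallium influx through hERG after potassium depolarization seen as dye fluorescence rise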
Kir21 inh = blocks the mouse Kir2.1 inward-rectifier potassium channel; P35561; 310,000 tested, 0.85% active; HEK293-Kir2.1, FluxOR thallium flux fluorescence; hits give low values; B-score at 10 µM;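 active = fluorescence ratio B-score at or below minus 3 SD of library scores, with starting-brightness B-score within 2 SD, cut at about -4.2 in these data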;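 note: channel flux triggered by added potassium and thallium sulfate stimulus; B-score of peak minus minimum fluorescence over baseline after thallium stimulus; more negative B-score means stronger Kir2.1 block with less thallium influx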
KCNK3 inh = human KCNK3 channel inhibition, primary screen; CHO-KCNK3 thallium flux, FluxOR fluorescence; hits give low values; B-score at 10 µM; O14649; 340,000 tested, 0.84% active;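 active = B-score under library mean minus 4 SD, starting fluorescence ratio at most library mean plus 5 SD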;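 note: more negative B-score means stronger inhibition of thallium flux through KCNK3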
KCNQ1 block = inhibitors of human KCNQ1 potassium channel | AID 2642 | B-score at 10 µM | 310,000 tested, 1.3% active | CHO-K1 KCNQ1, FluxOR thallium flux fluorescence; hits give high values | P51787;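 active = compounds whose thallium flux B-score, printed positive for inhibition, exceeds three library SD while starting fluorescence stays within three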;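 note: channel opened by potassium depolarization with thallium stimulus after 20 min compound exposure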
KCNQ1 pot = human KCNQ1 channel potentiation or activation; 310,000 tested, 0.35% active; P51787; B-score at 10 µM; AID 2648; CHO-K1 KCNQ1, thallium flux FluxOR fluorescence; hits give high values;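 active = fluorescence ratio B-score, a plate-corrected score, at least three library SD, with initial intensity B-score within 5 SD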
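Test system: CHO-K1 cells stably expressing KCNQ1 / Medium: assay buffer / Also added: depolarizing K+/Tl+ stimulus, K2SO4 and Tl2SO4 each 12.5 mM in 5x stock / Incubation: 90 min dye loading and 20 min compound exposure, both at room temperature / Signal: thallium influx via FluxOR fluorescence, kinetic imaging / Evaluation: B score of baseline-normalized fluorescence ratio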
Starred values were filed as active, the others as inactive; i = inactive; x = not tested or not shown.

SMILES	KCNK9 inh	hERG protect	Kir21 inh	KCNK3 inh	KCNQ1 block	KCNQ1 pot
CC(C)(C)NC(=O)C(=O)NNC(=O)COc1ccc(Br)cc1	i	5.1*	-0.57	i	i	8*
Cc1cccc(-n2cc(-c3ccccc3)c3c(=O)[nH]cnc32)c1	-7.2*	-14	-0.66	i	i	i
COc1ccc(-c2nn(-c3ccccc3)cc2/C=C/C(=O)N2CCN(c3ccccn3)CC2)cc1	i	-33	0.67	i	6*	i
CC(=O)c1ccc(OCC(O)COc2ccc(C(C)=O)cc2)cc1	i	4.9*	2.9	i	i	i
Cc1ccc(C2C(C#N)=C(N)OC3=C2C(=O)CC(C)(C)C3)s1 (stereo not drawn)	i	-2	-1.1	i	i	9*
CCc1ccc2nc(N(CCCN(C)C)C(=O)c3ccc(C(=O)c4ccccc4)cc3)sc2c1	i	-33	-0.69	i	i	i
O=C(NCc1ccccc1)C(=O)Nc1nc(C23CC4CC(CC(C4)C2)C3)cs1	i	18*	-0.03	i	i	10*
Cc1cccc(C(=O)N/N=C/c2coc3ccccc3c2=O)c1	i	-13	-0.27	i	i	i
CCc1ccc(C(C)NC(=O)c2cccs2)cc1 (stereo not drawn)	i	0	-0.68	i	i	i
CC(=O)c1cccc(NC(=O)c2cc(-c3ccncc3)nc3ccccc23)c1	x	x	x	i	x	x
O=C1c2ccccc2C(=O)N1CCC#Cc1ccc2cc(CCCO)oc(=O)c2c1	x	x	x	i	x	x
CCCCn1c(NCc2ccccc2NS(=O)(=O)c2ccc(C)cc2)nc2ccccc21	-7.1*	-2	-3.1	i	7*	i
CS(=O)(=O)c1ccc(C(=O)OCc2nnc(-c3ccccc3)o2)cc1[N+](=O)[O-]	i	-17	0	i	i	21*
O=C(c1ccncc1)N1N=C(c2ccc(Br)cc2)CC1c1ccccc1O (stereo not drawn)	i	-5	0.28	i	i	i
C=CCn1c(SCC(=O)NC(C)(C)C)nnc1-c1ccccc1O	i	-9	0.26	i	i	i
CC#CCN1c2ccccc2[C@]23C[C@@H](C(=O)OC)N(C(=O)c4ccc(Br)cc4)C2=NC(C(=O)OC)=C(C(=O)OC)[C@H]13	i	-4	-0.21	x	i	i
CCCN(Cc1nnc(-c2cccs2)o1)C(=O)c1cccc(S(=O)(=O)N2CCOCC2)c1	x	x	x	i	x	x
O=C(CC(SCc1ccco1)c1ccc(O)cc1)c1cccs1 (stereo not drawn)	i	-14	-4.8*	i	i	i
CCN(c1cccc(C)c1)S(=O)(=O)c1c(C)[nH]c(C)c1C(=O)N1CCCCC1	i	-8	2	i	i	i
CCc1ccccc1NC1=NCC(=O)N1Cc1ccc(OC)cc1	i	1	-4.9*	i	i	i
CCOC(=O)c1c(C)n(-c2ccc(C)cc2)c2ccc(OCC(O)CNCC3CCCO3)cc12 (stereo not drawn)	i	-42	-3.1	i	7*	i
COC(=O)C1=C(C)NC(C)=C(C(=O)OC)C1c1ccc(-c2cccc(Cl)c2Cl)o1	i	-7	0.52	i	i	i
CC(C)(C)c1ccc(C(=O)NC(=S)NNC(=O)COc2ccccc2)cc1	i	-5	0.96	i	i	30*
Clc1ccc(C(c2ccccc2)N2CCN(c3ccccn3)CC2)cc1 (stereo not drawn)	-7.3*	-9	-1.9	i	i	i
Cc1cccc(C(=O)Nc2sc(C)c(-c3ccccc3)c2C#N)c1	i	-5	2	i	6*	i
SMILES	KCNK9 inh	hERG protect	Kir21 inh	KCNK3 inh	KCNQ1 block	KCNQ1 pot
COc1ccccc1-c1cccc([C@@H]2C[C@H]3[C@H](CON3C)CN2S(=O)(=O)c2ccccc2C)c1	x	x	x	i	x	x
CC(Oc1ccc2c(c1)oc(=O)c1ccccc12)C(=O)NCCN1CCOCC1 (stereo not drawn)	i	-6	1.1	i	i	i
CCN(CC)c1ccc(/C=N/N2C(C)CCCC2C)c(O)c1 (stereo not drawn)	i	-8	-1.3	i	i	i
c1csc(-c2nc(N3CCOCC3)c3ccccc3n2)c1	i	-6	-0.15	i	i	i
O=S(=O)(NCCCc1ccccc1)c1ccccc1	i	-8	-0.64	i	i	i
Cc1cc(C)c(Cn2cnc(-c3ccc([N+](=O)[O-])cc3)c2)c(C)c1	i	-10	-1.7	i	6*	i
Cc1cc(NC(C)c2ccccc2)n2ncc(-c3ccccc3)c2n1 (stereo not drawn)	i	-8	0.07	i	i	i
COc1ccccc1C(=O)C1CCCN(C(=O)CCc2ccccn2)C1 (stereo not drawn)	i	-4	-1.5	i	i	i
O=c1c2ccccc2[nH]c(=S)n1CCc1ccccc1	i	20*	1.1	i	i	17*
O=C(N/N=C\c1ccc(-c2ccccc2[N+](=O)[O-])o1)C1COc2cc3ccccc3cc2O1 (stereo not drawn)	i	-8	-1.5	i	i	i
Cc1ccc(C2CC(=O)NC(SCc3ccccc3)=C2C#N)o1 (stereo not drawn)	i	-14	-6.9*	i	i	i
CC(=O)N(Cc1ccc(F)cc1)C1=C(NCc2ccccc2)C(=O)c2ccccc2C1=O	-7.9*	-9	-1.4	i	i	i
O=[N+]([O-])c1ccc(S(=O)(=O)N2CCSC2c2ccco2)cc1 (stereo not drawn)	i	-10	-4.6*	i	i	i
CCN(CC)S(=O)(=O)c1ccc2[nH]c(=O)cc(C(=O)Nc3cccc(C(C)=O)c3)c2c1	i	22*	-0.05	i	i	i
CC1CN(c2nc(-c3ccc(Br)cc3)nnc2-c2ccccc2)CC(C)N1 (stereo not drawn)	i	-23	-9.3*	i	i	i
O=C(NCc1ccncc1)C(=O)Nc1nc(C23CC4CC(CC(C4)C2)C3)cs1	i	-9	-0.16	i	i	i
Cc1cccc(NC(=O)/C(C#N)=C\c2ccc(C(=O)O)cc2)c1	i	-9	0.76	i	i	i
S=c1[nH]c(-c2ccccc2)cn1/N=C/c1cccc2ccccc12	i	69*	1.4	i	i	14*
CC(C)(C)c1nnc(NC(=O)c2cc(-c3ccccc3)nc3ccccc23)s1	i	-17	0.44	i	6*	i
CCOc1ccc(NC(=O)c2ccc3c(c2)CCN3S(C)(=O)=O)cc1	i	11*	-1.6	i	i	i
Cc1cc(C)nc(/N=C(\N)Nc2ccc(CC(=O)OC(C)C)cc2)n1	i	-10	-2.8	i	i	10*

High-throughput results: PubChem, Johns Hopkins Ion Channel Center
